# Results published in ChEMBL document CHEMBL3864121, “Development of ebsulfur analogues as potent antibacterials against methicillin-resistant Staphylococcus aureus” (Bioorg Med Chem, 2016).
# How the values were obtained:
# Assay type in all cases: functional
# [1] = system: Staphylococcus aureus; test: Antibacterial activity against methicillin-resistant Staphylococcus aureus C7 measured after overnight incubation by broth double-dilution method
# How it was run: (§1)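 MIC by broth double-dilution in liquid Mueller-Hinton medium. Values are reported in µg/mL.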
# [2] = system: Staphylococcus aureus; test: Antibacterial activity against methicillin-resistant Staphylococcus aureus C14 measured after overnight incubation by broth double-dilution method; how it was run: as §1
# [3] = system: Staphylococcus aureus; test: Antibacterial activity against methicillin-resistant Staphylococcus aureus C1 measured after overnight incubation by broth double-dilution method; how it was run: as §1
# [4] = system: Staphylococcus aureus; test: Antibacterial activity against methicillin-resistant Staphylococcus aureus NRS4 measured after overnight incubation by broth double-dilution method; how it was run: as §1
# [5] = system: Staphylococcus aureus; test: Antibacterial activity against methicillin-resistant Staphylococcus aureus 2 measured after overnight incubation by broth double-dilution method; how it was run: as §1
# [6] = system: Staphylococcus aureus; test: Antibacterial activity against methicillin-resistant Staphylococcus aureus ATCC 33591 measured after overnight incubation by broth double-dilution method; how it was run: as §1
# [7] = system: Enterococcus; test: Antibacterial activity against Vancomycin-resistant Enterococcus measured after overnight incubation by broth double-dilution method; how it was run: as §1
# [8] = system: Staphylococcus aureus; test: Antibacterial activity against methicillin-resistant Staphylococcus aureus USA600 measured after overnight incubation by broth double-dilution method; how it was run: as §1
# [9] = system: Staphylococcus aureus; test: Antibacterial activity against methicillin-sensitive Staphylococcus aureus ATCC 29213 measured after overnight incubation by broth double-dilution method; how it was run: as §1
# [10] = system: Enterococcus faecium; test: Antibacterial activity against Enterococcus faecium BM4105-RF measured after overnight incubation by broth double-dilution method; how it was run: as §1
# [11] = system: Staphylococcus aureus; test: Antibacterial activity against methicillin-resistant Staphylococcus aureus S17 measured after overnight incubation by broth double-dilution method; how it was run: as §1
# [12] = system: Staphylococcus aureus; test: Antibacterial activity against methicillin-resistant Staphylococcus aureus G14 measured after overnight incubation by broth double-dilution method; how it was run: as §1
# [13] = system: Staphylococcus aureus; test: Antibacterial activity against methicillin-resistant Staphylococcus aureus G12 measured after overnight incubation by broth double-dilution method; how it was run: as §1
# [14] = system: Staphylococcus aureus; test: Antibacterial activity against methicillin-sensitive Staphylococcus aureus ATCC 25923 measured after overnight incubation by broth double-dilution method; how it was run: as §1
# [15] = system: Staphylococcus aureus; test: Antibacterial activity against methicillin-resistant Staphylococcus aureus BRS3 measured after overnight incubation by broth double-dilution method; how it was run: as §1
# [16] = system: Staphylococcus aureus; test: Antibacterial activity against methicillin-resistant Staphylococcus aureus USA200 measured after overnight incubation by broth double-dilution method; how it was run: as §1
# [17] = system: Enterococcus faecalis; test: Antibacterial activity against Enterococcus faecalis ATCC 49533 measured after overnight incubation by broth double-dilution method
# How it was run: (§2)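 MIC by broth double-dilution in Mueller-Hinton medium. Re-testing at the time-kill inoculum used 1×10^6 CFU/mL.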
# [18] = system: Staphylococcus aureus; test: Antibacterial activity against methicillin-resistant Staphylococcus aureus G1 measured after overnight incubation by broth double-dilution method; how it was run: as §1
# [19] = system: Mycolicibacterium smegmatis; test: Antibacterial activity against Mycobacterium smegmatis MC2-155 measured after overnight incubation by broth double-dilution method; details: str. MC2 155; how it was run: as §1
# [20] = system: Staphylococcus aureus; test: Antibacterial activity against methicillin-resistant Staphylococcus aureus USA100 measured after overnight incubation by broth double-dilution method; how it was run: as §1
# [21] = system: Enterococcus faecalis; test: Antibacterial activity against Enterococcus faecalis ATCC 29212 measured after overnight incubation by broth double-dilution method; how it was run: as §2
# [22] = system: Staphylococcus epidermidis; test: Antibacterial activity against Staphylococcus epidermidis ATCC 35984 measured after overnight incubation by broth double-dilution method; details: RP62A; how it was run: as §2
# [23] = system: Staphylococcus aureus; test: Antibacterial activity against methicillin-resistant Staphylococcus aureus S14 measured after overnight incubation by broth double-dilution method; how it was run: as §1
# [24] = system: Staphylococcus aureus; test: Antibacterial activity against methicillin-resistant Staphylococcus aureus NRS77 measured after overnight incubation by broth double-dilution method; how it was run: as §1
# [25] = system: Staphylococcus aureus; test: Antibacterial activity against methicillin-resistant Staphylococcus aureus C2 measured after overnight incubation by broth double-dilution method; how it was run: as §1
# [26] = system: Listeria monocytogenes; test: Antibacterial activity against Listeria monocytogenes ATCC 19115 measured after overnight incubation by broth double-dilution method; how it was run: as §2
# [27] = system: Staphylococcus aureus; test: Antibacterial activity against methicillin-resistant Staphylococcus aureus USA300 measured after overnight incubation by broth double-dilution method; how it was run: as §1
# [28] = system: Staphylococcus aureus; test: Antibacterial activity against methicillin-resistant Staphylococcus aureus 1 measured after overnight incubation by broth double-dilution method; how it was run: as §1
# [29] = system: Staphylococcus aureus; test: Antibacterial activity against methicillin-resistant Staphylococcus aureus S24 measured after overnight incubation by broth double-dilution method; how it was run: as §1
# [30] = system: Staphylococcus aureus; test: Antibacterial activity against methicillin-resistant Staphylococcus aureus G6 measured after overnight incubation by broth double-dilution method; how it was run: as §1
# [31] = system: Staphylococcus aureus; test: Antibacterial activity against methicillin-resistant Staphylococcus aureus C19 measured after overnight incubation by broth double-dilution method; how it was run: as §1
# [32] = system: Staphylococcus aureus; test: Antibacterial activity against methicillin-resistant Staphylococcus aureus C16 measured after overnight incubation by broth double-dilution method; how it was run: as §1
# [33] = system: Staphylococcus aureus; test: Antibacterial activity against methicillin-resistant Staphylococcus aureus NRS51 measured after overnight incubation by broth double-dilution method; how it was run: as §1
# [34] = system: Staphylococcus aureus; test: Antibacterial activity against methicillin-sensitive Staphylococcus aureus ATCC 6538 measured after overnight incubation by broth double-dilution method; how it was run: as §1
# [35] = system: Staphylococcus aureus; test: Antibacterial activity against methicillin-resistant Staphylococcus aureus S22 measured after overnight incubation by broth double-dilution method; how it was run: as §1
SMILES,MIC [1] [µg/mL],MIC [2] [µg/mL],MIC [3] [µg/mL],MIC [4] [µg/mL],MIC [5] [µg/mL],MIC [6] [µg/mL],MIC [7] [µg/mL],MIC [8] [µg/mL],MIC [9] [µg/mL],MIC [10] [µg/mL],MIC [11] [µg/mL],MIC [12] [µg/mL],MIC [13] [µg/mL],MIC [14] [µg/mL],MIC [15] [µg/mL],MIC [16] [µg/mL],MIC [17] [µg/mL],MIC [18] [µg/mL],MIC [19] [µg/mL],MIC [20] [µg/mL],further results
O=c1c2ccccc2sn1C1CCCCCC1,3.9,2,2,2,3.9,1,2,7.8,3.9,7.8,1,3.9,2,3.9,2,7.8,> 125,0.5,7.8,3.9,MIC [21]: > 125 µg/mL; MIC [22]: 2 µg/mL; MIC [23]: 0.5 µg/mL; MIC [24]: 2 µg/mL; MIC [25]: 2 µg/mL; MIC [26]: 3.9 µg/mL; MIC [27]: 15.6 µg/mL; MIC [28]: 2 µg/mL; MIC [29]: 3.9 µg/mL; MIC [30]: 2 µg/mL; MIC [31]: 1 µg/mL; MIC [32]: 3.9 µg/mL; MIC [33]: 3.9 µg/mL; MIC [34]: 7.8 µg/mL; MIC [35]: 3.9 µg/mL
O=c1c2ccccc2sn1C1CCCCCCC1,3.9,2,3.9,0.5,3.9,> 125,1,7.8,2,15.6,2,3.9,2,> 125,3.9,7.8,15.6,1,3.9,7.8,MIC [21]: 15.6 µg/mL; MIC [22]: 3.9 µg/mL; MIC [23]: 1 µg/mL; MIC [24]: 2 µg/mL; MIC [25]: 3.9 µg/mL; MIC [26]: > 125 µg/mL; MIC [27]: 7.8 µg/mL; MIC [28]: 3.9 µg/mL; MIC [29]: 3.9 µg/mL; MIC [30]: 2 µg/mL; MIC [31]: 2 µg/mL; MIC [32]: 3.9 µg/mL; MIC [33]: 2 µg/mL; MIC [34]: 2 µg/mL; MIC [35]: 7.8 µg/mL
